Data: PMC8163515 (Bioorganic chemistry, 2020)
Converted amounts (≈) assume the structure as drawn. “Also recorded” adds a separate entry of the source.

Legend:
human recombinant ATX [1] = target: T1, human recombinant ATX (Homo sapiens, UniProt Q13822); assay: ATX inhibition, hydrolysis of FRET substrate FS-3; assay type: biochemical; details: for Mechanism: FS-3 0 to 10 μM, inhibitor at 0, 0.5 × IC50 or 2 × IC50
In short: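 Human ATX, C-terminal FLAG-tagged, expressed in Sf9 cells by baculovirus and purified on anti-FLAG beads. Fluorescence (485/528 nm) read every 2 min for 1 h. Percent activity taken at 1 h; IC50 (±SD) interpolated from a variable-slope Hill fit.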

human recombinant ATX [2] = target: T1, human recombinant ATX; assay: ATX inhibition, hydrolysis of nucleotide substrate pNP-TMP; assay type: biochemical; details: 1 mM pNP-TMP, 4 nM human rATX
In short: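 Purified FLAG-tagged human ATX from the Sf9 baculovirus system was run with nucleotide substrate pNP-TMP in triplicate wells. Absorbance at 405 nm read every 2 min for 1 h; triplicate means recorded and percent activity derived from the 1 h point.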

LPAR1 = LPAR1 (Homo sapiens, UniProt Q92633); assay: LPA1 receptor antagonism, calcium mobilization in LPA1 RH7777 cells; assay type: cell-based; details: for LPAR1 inhibitory activity: result in words
Sequence of LPAR1 (Q92633 whole entry, species assumed): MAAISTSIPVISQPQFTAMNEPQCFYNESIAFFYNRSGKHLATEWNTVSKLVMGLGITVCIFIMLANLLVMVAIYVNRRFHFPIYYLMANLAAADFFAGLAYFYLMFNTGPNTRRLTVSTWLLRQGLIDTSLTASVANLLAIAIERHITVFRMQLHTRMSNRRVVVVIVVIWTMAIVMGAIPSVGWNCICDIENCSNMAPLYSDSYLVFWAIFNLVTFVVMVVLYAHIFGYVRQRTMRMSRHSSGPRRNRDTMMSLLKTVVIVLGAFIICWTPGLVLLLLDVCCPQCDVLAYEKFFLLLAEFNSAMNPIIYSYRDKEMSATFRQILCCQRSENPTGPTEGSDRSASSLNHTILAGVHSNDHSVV
In short: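 Stably LPA1-overexpressing rat hepatoma RH7777 cells, kept in DMEM, 10% FBS, 2 mM L-glutamine, 250 μg/mL G418, 37 °C, 5% CO2. Plated at 5 × 10^4 cells/well on poly-L-lysine overnight, serum-deprived 4 h in Krebs buffer (pH 7.4), loaded 30 min with 4.5 μg/mL Fura-2AM. Compound dose range tested with and without LPA 18:1 at its EC50 concentration. Fluorescence 340/510 and 380/510 nm every 3.42 s for 70 s. Triplicate mean ratios normalized to LPA Emax; IC50 from variable-slope fit.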

log P = assay type: physicochemical
Water solubility = assay type: physicochemical
[3] = IC50 (nM ± SD) vs FS-3, 1 μM FS-3, 4 nM human rATX, 1 h
[4] = Experimental pIC50, -log IC50, ATX enzyme inhibition
[5] = IC50 (nM) ATX enzyme, QSAR data set, compounds of this study

Q: With `CS(=O)(=O)N(c1cc(C(=O)Nc2cc(F)c(F)c(F)c2)c(Cl)cc1Cl)C1CCOCC1` [Compound 10, 2,4-dichloro-5-(N-(tetrahydro-2H-pyran-4-yl)-methylsulfonamido)-N-(3,4,5-trifluorophenyl)-benzamide] as the molecule, how does the Mechanism (human recombinant ATX [1]) read?
A: Competitive

Q: And the IC50 (human recombinant ATX [1]; [3])?
A: 220 ± 14.7 nM

Q: And the pNP-TMP inhibition (human recombinant ATX [2])?
A: none

Q: What about the LPAR1 inhibitory activity (LPAR1) of the same molecule?
A: neither compound 10 nor compound 11 showed any LPAR1 inhibitory activity; also recorded: no LPAR1 inhibitory activity

Q: What about the logP (log P) of the same molecule?
A: 3.2

Q: What about the solubility (Water solubility) of the same molecule?
A: > 100 µg/mL

Q: For `O=C(Nc1cc(F)c(F)c(F)c1)c1cc(C(C(=O)O)N2CCOCC2)ccc1F` (stereo not drawn) [Compound 15, 2-(4-fluoro-3-((3,4,5-trifluorophenyl)-carbamoyl)-phenyl)-2-morpholinoacetic acid], which IC50 (human recombinant ATX [1]; [4]) is on record?
A: > 1000 nM

Q: What about the IC50 (human recombinant ATX [1]; [3]) of the same molecule?
A: > 1000 nM

Q: And the IC50 (human recombinant ATX [1]; [5])?
A: ≥ 1000 nM

Q: And the pNP-TMP inhibition (human recombinant ATX [2])?
A: none

Q: What about the IC50 (LPAR1) of the same molecule?
A: > 1000 nM

Q: And the logP (log P)?
A: 2.44

Q: What about the solubility (Water solubility) of the same molecule?
A: > 100 µg/mL

Q: With `N#CC(c1ccc(F)c(C(=O)Nc2cc(F)c(F)c(F)c2)c1)N1CCOCC1` (stereo not drawn) [Compound 14, 5-(cyano(morpholino)methyl)-2-fluoro-N-(3,4,5-trifluorophenyl)-benzamide] as the molecule, how does the IC50 (human recombinant ATX [1]; [3]) read?
A: > 1000 nM

Q: And the IC50 (human recombinant ATX [1]; [5])?
A: ≥ 1000 nM

Q: And the pNP-TMP inhibition (human recombinant ATX [2])?
A: none

Q: What about the IC50 (LPAR1) of the same molecule?
A: > 1000 nM

Q: What about the logP (log P) of the same molecule?
A: 2.91

Q: And the solubility (Water solubility)?
A: 50 µg/mL (≈ 127 µM)

Q: Which IC50 (human recombinant ATX [1]; [4]) does the source give for `CS(=O)(=O)N(c1cc(C(=O)Nc2cc(F)c(Cl)c(F)c2)c(Cl)cc1Cl)C1CCOCC1` [Compound 11, 2,4-dichloro-N-(4-chloro-3,5-difluorophenyl)-5-(N-(tetrahydro-2H-pyran-4-yl)-methylsulfonamido)-benzamide] here?
A: 219 nM

Q: And the Mechanism (human recombinant ATX [1])?
A: Competitive

Q: And the IC50 (human recombinant ATX [1]; [3])?
A: 219 ± 25.2 nM

Q: What about the IC50 (human recombinant ATX [1]; [5]) of the same molecule?
A: 219 nM

Q: What about the pNP-TMP inhibition (human recombinant ATX [2]) of the same molecule?
A: none

Q: And the LPAR1 inhibitory activity (LPAR1)?
A: neither compound 10 nor compound 11 showed any LPAR1 inhibitory activity; also recorded: no LPAR1 inhibitory activity

Q: What about the logP (log P) of the same molecule?
A: 3.68

Q: What about the solubility (Water solubility) of the same molecule?
A: > 100 µg/mL
